One may read the IC50 as the concentration needed to halve the response being measured. For orientation: AUC means concentration integrated over time. Higher therefore signals high exposure. Usually solubility stands for the dissolved amount per volume that the medium holds. A lower solubility goes with little dissolved substance. For orientation: inhibition in vivo means the drop in the measured response relative to a control, in per cent.

Molecules are shown by their SMILES. In brackets after ≈: the same amount, converted by molar mass.

Experimental findings from ChEMBL document CHEMBL4196126, “Optimization of 3-Pyrimidin-4-yl-oxazolidin-2-ones as Orally Bioavailable and Brain Penetrant Mutant IDH1 Inhibitors” (ACS Med Chem Lett, 2018) are described below.

The target in series [1] is T1, Isocitrate dehydrogenase [NADP] cytoplasmic (Homo sapiens, UniProt O75874, R132H). Kind of series: Inhibition of IDH1 R132H mutant (unknown origin) expressed in HCT116 cells assessed as reduction in 2-HG levels after 48 hrs by LC-MS/MS analysis. Type of series: cell-based.
A short description of series [2]: Intrinsic clearance in rat liver microsomes at 1 uM in presence of NADPH by LC-MS/MS analysis. Type of series: ADME, microsome. The note with it: read-out: CLH.
A short description of series [3]: Plasma protein binding in rat plasma at 5 uM after 4 hrs by rapid equilibrium dialysis based LC/MS/MS method. (In general: Equilibrium dialysis compares concentrations on both sides of a semipermeable membrane.)
Series [4] concerns the target Isocitrate dehydrogenase [NADP] cytoplasmic (Homo sapiens, UniProt O75874, R132C). Kind of series: Inhibition of IDH1 R132C mutant (unknown origin) assessed as NADPH consumption using alpha-ketoglutarate as substrate by fluorescence assay.
The nature of series [5]: Ratio of AUC in Sprague-Dawley rat brain to plasma at 1 mg/kg, iv or 10 mg/kg, po. Type of series: ADME, organism-based. The note with it: read-out: Ratio AUC.
The nature of series [6]: Intrinsic clearance in mouse liver microsomes. In kind it is ADME, microsome. The note with it: read-out: CLH. Background: Microsomes from liver hold many membrane-bound enzymes, among them those of drug oxidation.
Series [7] has as its target T1, Isocitrate dehydrogenase [NADP] cytoplasmic. Kind of series: Inhibition of IDH1 R132H mutant (unknown origin) assessed as NADPH consumption using alpha-ketoglutarate as substrate by fluorescence assay.
Series [8] in a line: AUC in Sprague-Dawley rat at 10 mg/kg, po by mass spectrometry based HPLC method. Type of series: ADME, organism-based. The note with it: in vivo. In short, it runs like this: (§1)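 Rats and mice received a single 1 mg/kg intravenous dose and a 10 mg/kg oral dose. Plasma clearance was taken from the intravenous arm. Oral AUC and oral bioavailability were taken from the oral arm.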

Series [9] is described as follows: Solubility of the compound at pH 6.8. In kind it is physicochemical. The note with it: buffer.
The nature of series [10]: Clearance in Sprague-Dawley rat plasma at 1 mg/kg, iv or 10 mg/kg, po by mass spectrometry based HPLC method. In kind it is ADME, organism-based. An outline of the steps: as §1
Series [11] can be described thus: Clearance in C57BL/6 mouse plasma at 1 mg/kg, iv or 10 mg/kg, po by mass spectrometry based HPLC method. In kind it is ADME, organism-based. In short, it runs like this: as §1
The subject of series [12] is Mus musculus. Kind of series: In vivo inhibition of IDH1 R132H mutant in HSD athymic nude mouse tumor xenografted with human HCT116 cells assessed as reduction in 2-HG level at 150 mg/kg, po measured 16 to 24 hrs post dose by LC-MS/MS analysis relative to control. In kind it is functional. The note with it: HCT-116, po. An outline of the steps: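 Mice bearing HCT116-IDH1 R132H/+ xenograft tumors received a single 150 mg/kg oral dose. 2-HG was measured in tumor tissue and expressed as percent inhibition relative to vehicle-treated tumors over a 16−24 h post-dose window. Plasma drug concentrations were measured alongside.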
(In general: In xenograft studies the graft and the host belong to different species.)

For series [13], the species on record is Homo sapiens. Kind of series: Selectivity ratio of IC50 for wild-type IDH1 (unknown origin) to IC50 for IDH1 R132C mutant (unknown origin).
For series [14], the species on record is Homo sapiens. Kind of series: Selectivity ratio of IC50 for wild-type IDH1 (unknown origin) to IC50 for IDH1 R132H mutant (unknown origin).
Series [15] in a line: Oral bioavailability in C57BL/6 mouse at 10 mg/kg by mass spectrometry based HPLC method. Type of series: ADME, organism-based. The note with it: in vivo. In short, it runs like this:
as §1

Series [16] can be described thus: Oral bioavailability in Sprague-Dawley rat at 10 mg/kg by mass spectrometry based HPLC method. In kind it is ADME, organism-based. The following applies: in vivo. An outline of the steps:
as §1

Series [17] in a line: AUC in C57BL/6 mouse at 10 mg/kg, po by mass spectrometry based HPLC method. The following applies: in vivo. In kind it is ADME, organism-based. In short, it runs like this:
as §1

The target in series [18] is Isocitrate dehydrogenase [NADP] cytoplasmic (Homo sapiens, UniProt O75874). Kind of series: Inhibition of wild-type IDH1 (unknown origin) assessed as NADPH production using isocitrate as substrate by fluorescence assay.
The nature of series [19]: Plasma protein binding in mouse plasma at 5 uM after 4 hrs by rapid equilibrium dialysis based LC/MS/MS method.
For series [20], the system named is Mus musculus. Kind of series: Time at which unbound plasma concentration stays above cellular IDH1 R132H mutant inhibitory IC50 in HSD athymic nude mouse xenografted with human HCT116 cells. Type of series: ADME, organism-based. The note with it: in vivo. An outline of the steps:
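After a single 150 mg/kg oral dose in HCT116-IDH1 R132H/+ xenograft mice, unbound plasma concentration was estimated from total plasma levels corrected by mouse plasma protein binding. It was then followed over time against the HCT116-IDH1 R132H/+ cellular IC50.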

The target of series [21] is T1, Isocitrate dehydrogenase [NADP] cytoplasmic. Kind of series: Inhibition of IDH1 R132H mutant (unknown origin) using alphaKG as substrate in presence of NADPH by LC-MS/MS analysis.
A short description of series [22]: Intrinsic clearance in human liver microsomes. In kind it is ADME, microsome. The note with it: read-out: CLH.

T1 sequence (O75874 2-414 R132H limits assumed): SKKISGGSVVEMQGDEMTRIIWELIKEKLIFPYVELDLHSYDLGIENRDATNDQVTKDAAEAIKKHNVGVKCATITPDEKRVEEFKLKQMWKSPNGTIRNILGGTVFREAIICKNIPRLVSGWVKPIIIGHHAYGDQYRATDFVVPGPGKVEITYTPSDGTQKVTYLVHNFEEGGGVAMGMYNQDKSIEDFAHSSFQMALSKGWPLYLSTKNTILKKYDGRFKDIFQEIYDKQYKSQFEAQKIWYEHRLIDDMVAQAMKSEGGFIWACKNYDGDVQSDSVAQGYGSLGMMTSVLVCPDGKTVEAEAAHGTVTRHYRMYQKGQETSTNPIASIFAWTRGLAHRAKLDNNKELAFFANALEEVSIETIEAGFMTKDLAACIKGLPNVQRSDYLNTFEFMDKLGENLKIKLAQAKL
Sequence of Isocitrate dehydrogenase [NADP] cytoplasmic (Homo sapiens, UniProt O75874, R132C) (O75874 2-414 R132C limits assumed): as the sequence (O75874 2-414 R132H limits assumed) above, with H131C counted along it
Sequence of Isocitrate dehydrogenase [NADP] cytoplasmic (Homo sapiens, UniProt O75874) (O75874 whole entry): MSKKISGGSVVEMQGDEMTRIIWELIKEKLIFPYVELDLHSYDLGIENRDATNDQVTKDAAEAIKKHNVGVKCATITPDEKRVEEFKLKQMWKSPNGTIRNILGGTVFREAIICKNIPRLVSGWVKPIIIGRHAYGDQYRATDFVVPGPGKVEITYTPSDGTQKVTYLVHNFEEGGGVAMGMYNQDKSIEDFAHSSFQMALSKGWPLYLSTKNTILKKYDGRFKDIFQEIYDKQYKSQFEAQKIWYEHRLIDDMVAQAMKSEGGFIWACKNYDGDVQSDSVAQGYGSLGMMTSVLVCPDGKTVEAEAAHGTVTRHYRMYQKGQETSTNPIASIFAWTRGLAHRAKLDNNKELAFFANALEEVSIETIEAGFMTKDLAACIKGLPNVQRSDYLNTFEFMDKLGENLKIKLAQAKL

With `CC[C@H]1COC(=O)N1c1nc(N[C@@H](C)c2cn(-c3ccc(Cl)cc3)cn2)ncc1F`, in series [1], the IC50 is 13 nM. In addition, the microsomal CLint at 1 µM in [2] was determined as 448 µL/min/mg.

`C[C@H](Nc1nccc(N2C(=O)OC[C@@H]2CF)n1)c1cn(-c2ccc(C(F)(F)F)cc2)cn1`: the PPB at 4 h, 5 µM in [3] and in series [19] was 0.98 in each case. The IC50 is 45 nM in series [4], 21 nM in series [7], 39 nM in [1] and 2520 nM in series [18]. Also, the Kp in series [5] turned out to be 0.17. In addition, the microsomal CLint in series [6] was 11 µL/min/mg. In [2], the microsomal CLint at 1 µM fell in the range of 7 to 7.7 µL/min/mg. Moreover, the area under the curve (AUC) in series [8] came out at 180 µM·h; in series [17] it was 172 µM·h. Further, the concentration in solution in series [9] (solubility) came to 124 µM (≈ 55.8 µg/mL). Further, the clearance in series [10] stood at 2.6 mL/min/kg; in [11] it was 5 mL/min/kg. In addition, the inhibition in vivo at 150 mg/kg in the series with Mus musculus [12] was greater than 90%. For the same molecule, the Ratio IC50 in the series filed under Homo sapiens [13] and in the series filed under Homo sapiens [14] was 50 to 100 throughout. The bioavailability is 149% in [15] and 127% in series [16]. The molecule also displayed a Time in the series with Mus musculus [20] of 24 h.

Turning to `C[C@H](Nc1ncc(F)c(N2C(=O)OC[C@@H]2C)n1)c1cn(-c2ccc(Cl)cc2)cn1`, the IC50 in series [1] was found to be 47 nM. In addition, the microsomal CLint at 1 µM in [2] was in the range of 101 to 103 µL/min/mg. In series [8], the AUC worked out at 14 µM·h. The molecule further registered a clearance in [10] of 17 mL/min/kg. Also, the bioavailability in series [16] worked out at 67%.

Turning to `CC(C)[C@H]1COC(=O)N1c1ccnc(N[C@@H](C)c2nc(-c3ccccc3Cl)no2)n1`, the IC50 in series [21] was found to be 610 nM. For the same molecule, the microsomal CLint at 1 µM in series [2] came out at 924 µL/min/mg.

Consider `C[C@H](Nc1nccc(N2C(=O)OC[C@@H]2[C@H](C)F)n1)c1cn(-c2ccc(Cl)cc2)cn1`, for which the microsomal CLint at 1 µM in series [2] was 148 µL/min/mg.

As for `C[C@H](Nc1ncc(F)c(N2CCOC2=O)n1)c1cn(-c2ccc(Cl)cc2)cn1`, the values for the microsomal CLint in series [6] and in series [22] were 73 µL/min/mg and 59 µL/min/mg, respectively. Further, the concentration for half-maximal inhibition (IC50) in series [1] worked out at 500 nM. Also, the microsomal CLint at 1 µM in [2] was 34 µL/min/mg.

With `C[C@H](Nc1ncc(F)c(N2C(=O)OC(C)(C)C2(C)C)n1)c1nc(-c2ccc(Cl)cc2)no1`, in [2], the microsomal CLint at 1 µM is 170 µL/min/mg.

In the case of `CC(Nc1nccc(N2CCOC2=O)n1)c1ncc(Oc2ccc(F)cc2)cn1` (racemic), the IC50 in series [21] was 8800 nM. The microsomal CLint at 1 µM in [2] came to 35 µL/min/mg.

Consider `C[C@H](Nc1ncc(F)c(N2C(=O)OC[C@@H]2[C@H](C)F)n1)c1cn(-c2ccc(Cl)cc2)cn1`, for which the IC50 in series [1] amounted to 22 nM. In addition, in series [2], the microsomal CLint at 1 µM is 272 µL/min/mg.

As to `CC(C)[C@H]1COC(=O)N1c1ccnc(N[C@@H](C)c2nc(-c3ccc(Cl)cc3)no2)n1`, the microsomal CLint at 1 µM in series [2] was determined as 302 µL/min/mg.

Turning to `C[C@H](Nc1ncc(F)c(N2C(=O)OC[C@@H]2[C@@H](C)F)n1)c1cn(-c2ccc(Cl)cc2)cn1`, in series [1], the IC50 was 240 nM. The microsomal CLint at 1 µM in series [2] worked out at 237 µL/min/mg.

Turning to `C[C@H](Nc1ncc(F)c(N2C(=O)OC[C@@H]2CF)n1)c1cn(-c2ccc(Cl)cc2)cn1`, the concentration for half-maximal inhibition (IC50) in [1] came out at 24 nM. Moreover, in series [2], the microsomal CLint at 1 µM is 28 µL/min/mg.

As to `CC(C)[C@H]1COC(=O)N1c1ccnc(N[C@@H](C)c2cn(-c3ccc(Cl)cc3)cn2)n1`, in series [1], the IC50 came out at 15 nM. In series [2], the microsomal CLint at 1 µM was found to be 489 µL/min/mg.

As to `C[C@H](Nc1nccc(N2C(=O)OC[C@@H]2[C@H](C)F)n1)c1cn(-c2ccc(C(F)F)cc2)cn1`, the PPB at 4 h, 5 µM was found to be 0.95 in series [3] and 0.92 in [19]. Besides, in series [5], the Kp was less than 0.1. Also, the AUC in [8] was found to be 15 µM·h. The same molecule came in with a solubility in series [9] of 422 µM (≈ 188 µg/mL). The molecule also displayed a clearance in [10] of 20 mL/min/kg. In addition, the bioavailability in [16] was 82%.

As for `CC(C)[C@H]1COC(=O)N1c1ccnc(N[C@@H](C)c2ncc(Oc3ccc(F)cc3)cn2)n1`, the IC50 in series [21] turned out to be 39 nM. The microsomal CLint at 1 µM in [2] was 238 µL/min/mg.

Take `C[C@H](Nc1nccc(N2C(=O)OC[C@@H]2CF)n1)c1cn(-c2ccc(Cl)cc2)cn1`: in [1], the half-maximal inhibitory concentration (IC50) is 30 nM. In addition, in series [2], the microsomal CLint at 1 µM was 75 µL/min/mg.
